Screening data (PubChem)
An excerpt weighted towards active compounds, which were near 4% of everything screened.
TAAR1 antag: human TAAR1 antagonism; Q96RJ0; CHO RD-HGA16 TAAR1, Fluo-8 calcium fluorescence, antagonist; inhibition, % at 3 µM; actives 1.5% (n = 360,000); AID 624466;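 active = inhibition above a per-plate cutoff, the mean inhibition of test compounds on that plate plus 3 SD, cut at about 49% in these data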;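 note: 0% = DMSO plus EC80 beta-PEA response and 100% = DMSO alone without agonist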
Target sequence (Q96RJ0 whole entry, looked up): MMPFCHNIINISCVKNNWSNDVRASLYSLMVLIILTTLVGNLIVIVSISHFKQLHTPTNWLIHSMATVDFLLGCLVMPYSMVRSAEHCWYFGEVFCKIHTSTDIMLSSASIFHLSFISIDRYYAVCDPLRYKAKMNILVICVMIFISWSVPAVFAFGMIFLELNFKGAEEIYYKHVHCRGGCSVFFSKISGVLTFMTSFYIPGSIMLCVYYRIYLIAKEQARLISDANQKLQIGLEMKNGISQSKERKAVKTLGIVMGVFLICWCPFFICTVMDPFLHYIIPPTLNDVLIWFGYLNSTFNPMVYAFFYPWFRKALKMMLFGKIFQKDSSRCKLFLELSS
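Test system – hTAAR1-expressing CHO RD-HGA16 cells, Gα16-coupled · Also added – β-PEA at EC80 concentration, post-compound challenge · Compound – 3 µM, single point · Incubation – dye loading 75 min at 37 °C, then 30 min room temperature · Measured by – Fluo-8 intracellular calcium dye fluorescence, real-time kinetic reads · Benchmarks – vehicle and agonist controls · Replicates – singlicate, one well per test compound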
CHO parental Ca: counter-screen for OX1R antagonists: effect in parental CHO cells | parental CHO-K1, ATP-induced calcium, Fluo-8 fluorescence | inhibition, % at 5.6 µM | actives 0.63% (n = 330,000) | AID 463079;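 active = inhibition above that plate's mean sample inhibition plus 3 SD, cut at about 26% in these data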;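 note: 0% = ATP-challenged DMSO wells and 100% = DMSO wells without ATP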
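material = parental CHO cells | also added = ATP as calcium-mobilizing challenge | dosing = single point at 5.6 µM | detection = intracellular calcium via Fluo-8 no-wash fluorescent dye | read-out = % inhibition | benchmarks = low control ATP plus DMSO, high control DMSO only | repeats = one well per compound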
OX1R antag-1: blocks the human orexin 1 receptor. O43613. CHO/OX1R cells, Fluo-8 calcium fluorescence, orexin A. inhibition, % at 5 µM. actives 0.43% (n = 330,000). AID 434989;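 active = inhibition above its plate's threshold, mean inhibition of all tested compounds on the plate plus 3 SD, cut at about 37% in these data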;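 note: 0% = orexin A challenge wells and 100% = SB-334867-A antagonist wells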
OX1R antag-2: OX1R (human) antagonism | O43613 | OX1R-expressing cells, FRET antagonist read-out | inhibition, % at 6.6 µM | actives 1.8% (n = 330,000); in the data active = inhibition mostly above about 38%, no sharp cut-off; inactive = mostly below about 40%;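 note: 0% = agonist challenge alone and 100% = reference antagonist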
TAAR1 ag: agonists of human TAAR1 | CHO RD-HGA16 TAAR1, Fluo-8 calcium fluorescence; vehicle wells 0%, saturating PEA agonist 100% | actives 0.99% (n = 360,000) | Q96RJ0 | activation, % at 3 µM;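 active = activation above the mean activation of all test compounds in the run plus 3 SD, cut at about 38% in these data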
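Repeats: no replicates (n 1) | Material: CHO-derived RD-HGA16 cells with stable Gα16 and human TAAR1 | Technique: Kinetic Fluo-8 calcium fluorescence | Schedule: 17-24 h seeding, 75 min 37 °C dye, 30 min RT | Evaluation: % activation from peak over basal fluorescence ratio, DMSO-to-PEA scaled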
NTR1 ag: activates human neurotensin receptor 1. P30989. NTR1-U2OS beta-arrestin-GFP spot imaging, agonist mode. activation, % at 20 µM. actives 0.17% (n = 330,000);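 active = activation at or above 40% of the spot to cytoplasm intensity ratio, with at least 20 cells analyzed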;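 note: 0% = DMSO without peptide and 100% = 100 nM NTR1 peptide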
TAAR1 nonsel count: counter-screen for TAAR1 antagonists: nonselective antagonists. shares compounds with TAAR1 antag. counterscreen cell line, calcium fluorescence, antagonist mode. inhibition, % at 3 µM. actives 77% (n = 2,400); in the data active = inhibition above about 22%;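 note: CHO-Ga16 host cells stimulated with ATP at an EC80 level; 0% = agonist EC80 plus vehicle and 100% = vehicle without agonist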
TAAR1 ant conf: confirmation of human TAAR1 antagonists | TAAR1-expressing cells, fluorescence antagonist read-out | actives 40% (n = 2,400) | inhibition, % at 3 µM | shares compounds with TAAR1 antag | AID 651785; in the data active = inhibition above about 49%;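 note: CHO-Ga16 host cells challenged with agonist PEA near its EC80; 0% = agonist at EC80 plus vehicle and 100% = vehicle with no agonist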
Ga16 nonsel ag: nonselective Ga16 agonism, counter-screen; shares compounds with TAAR1 antag; Ga16-expressing cells, calcium fluorescence, agonist counterscreen; activation, % at 3 µM; actives 18% (n = 2,400); AID 651953; in the data active = activation above about 12%;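 note: 0% = vehicle wells and 100% = saturating stimulus response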
TAAR1 ag count: TAAR1 agonism, antagonist counter-screen | actives 2% (n = 2,400) | shares compounds with TAAR1 antag | hTAAR1 cell line, fluorescence activation, agonist mode | AID 651955 | activation, % at 3 µM; in the data active = activation above about 37%;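 note: CHO cells stably expressing TAAR1 with calcium dye readout; 0% = DMSO vehicle and 100% = full agonist response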
* hit, by the source's call; . = no result given.

SMILES	TAAR1 antag	CHO parental Ca	OX1R antag-1	OX1R antag-2	TAAR1 ag	NTR1 ag	TAAR1 nonsel count	TAAR1 ant conf	Ga16 nonsel ag	TAAR1 ag count
O=c1c2ccccc2nc(/C=C/c2cccnc2)n1CCc1ccccc1	60*	-10	-33	14	7	6	19	27	3	2
C=CCn1c(N)c(C(=O)Nc2ccccc2OC)sc1=S	11	-15	-7	22	9	1	.	.	.	.
O=C(CC1CC1)Nc1ccc2c(c1)[C@@H]1C[C@H](CC(=O)NC3CCCC3)O[C@@H](CO)[C@@H]1O2	86*	.	.	.	-1	.	-6	5	1	5
CCN(CC)S(=O)(=O)c1ccc(OC)c(NC(=O)C(C)Oc2ccc3c(C)cc(=O)oc3c2)c1 (stereo unspecified)	103*	-14	-11	28	1	3	8	-8	9	13
COc1ccc(C(C(=O)NCC2CCCO2)N(Cc2cccs2)C(=O)c2snc(C(N)=O)c2N)cc1 (stereo unspecified)	59*	-36	-16	18	19	3	23*	58*	27*	12
O=C(COC(=O)c1ccc(Br)o1)NCCNC(=O)COC(=O)c1ccc(Br)o1	-13	-6	-23	21	6	2	.	.	.	.
Cc1nc(N)nc(N/N=C/c2ccccc2)n1	-3	13	1	2	3	2	.	.	.	.
Cc1ccc(-c2nc(C(=O)NCC3CCCO3)cc3c2[nH]c2ccccc23)cc1 (stereo unspecified)	76*	-5	-15	50*	4	2	35*	55*	5	1
C#Cc1ccc(NC(=O)C2(C)CCN2C(=O)C2(c3ccccc3)CCCC2)cc1 (stereo unspecified)	36	.	.	.	-1	.	.	.	.	.
CCOC(=O)Nc1ccc(C(=O)c2ccncc2)cc1	0	0	-6	5	4	0	.	.	.	.
CN(Cc1ccccc1)C(=O)c1ncn(Cc2ccccc2)c1C(=O)N(C)Cc1ccccc1	64*	-24	-8	24	29	4	29*	56*	12*	9
OC[C@@H]1CN(Cc2ccc(F)cc2)C[C@H](n2cnc3c(N4CCOCC4)ncnc32)O1	-15	.	.	.	3	.	.	.	.	.
COc1cc(C)ccc1OCc1cc(C(=O)N2C[C@H]3CC[C@H]2C3)no1	102*	-4	-4	12	0	-1	7	0	2	0
Cc1ccc(C)c(CN2CCCN(C(=O)Cn3ncc4c3-c3ccccc3OC4)C2)c1	59*	-16	3	56*	6	4	23*	46	12*	12
CC(=O)c1c(C)[nH]c(C(=O)COC(=O)CN(C)S(=O)(=O)c2ccc(Cl)cc2)c1C	53*	-7	-15	27	23	2	40*	42	18*	11
CCc1nc2ccc(C(=O)NCCc3ccccn3)cn2c1N(C)Cc1cccs1	15	.	.	.	11	.	.	.	.	.
O=S(=O)(NCc1ccncc1)c1ccc(F)c(F)c1	4	.	.	.	7	.	.	.	.	.
COc1ccccc1NC(=O)Nc1nc(CC(=O)NC2CCCC2)cs1	-6	-11	-28	17	7	1	.	.	.	.
O=C(NC(Cc1ccccc1)C(=O)O)c1ccccc1 (stereo unspecified)	-3	-5	-5	7	3	-1	.	.	.	.
CC(=O)c1ccc(NC(=O)N2CCCC(C(=O)c3ccc4c(c3)OCO4)C2)cc1 (stereo unspecified)	49*	-8	-33	18	10	1	22*	35	11	11
COC(=O)c1ccc(C)c(NC(=O)CSc2nnc3ccccn23)c1	87*	-16	-5	6	-2	5	3	0	0	10
COc1ccccc1C(=O)N1CCC2CCNC2C1 (stereo unspecified)	-5	.	.	.	1	.	.	.	.	.
O=C(Cn1c(=O)c2cccn2c2ccccc21)Nc1cc(F)ccc1F	-15	-26	-15	38	8	1	.	.	.	.
COc1cc(-c2cc(NC=O)c3ncc(-c4ccc(C(C)=O)cc4)n3c2)cc(OC)c1OC	53*	.	.	.	7	.	23*	37	10	11
COc1ccc(CCN2C(=O)c3cccc4c(C(=O)N5CCCCC5)ccc(c34)C2=O)cc1OC	61*	-19	-23	14	21	38	36*	61*	12*	13
SMILES	TAAR1 antag	CHO parental Ca	OX1R antag-1	OX1R antag-2	TAAR1 ag	NTR1 ag	TAAR1 nonsel count	TAAR1 ant conf	Ga16 nonsel ag	TAAR1 ag count
O=S(=O)(c1ccc(C(F)(F)F)cc1)N1CCCc2nc(-c3ccccc3)ccc21	-14	.	.	.	3	.	.	.	.	.
CC(NC(=O)c1ccc(CS(=O)(=O)c2ccc(Cl)cc2)o1)c1ccc2c(c1)OCCO2 (stereo unspecified)	59*	-18	-21	21	19	0	32*	53*	11	9
C[C@]12Cc3ccccc3C1CC1=N[C@@H](C3CCCCC3)O[C@@]13C[C@@H]2C(=O)N3C1CCN(Cc2ccccc2)CC1 (stereo partly specified)	-42	.	.	.	-2	.	.	.	.	.
CN1CCN(c2ncnc3c2c(-c2ccccc2)cn3-c2ccc(F)cc2)CC1	60*	-14	6	0	10	11	11	53*	9	28
Cc1cc(=O)[nH]c(SCC(=O)Nc2ccc(F)cc2)c1C#N	5	-6	-12	29	11	0	.	.	.	.
Cc1nnc(SCC(=O)Nc2ccc(S(N)(=O)=O)cc2)n(N)c1=O	0	-4	6	25	1	-2	.	.	.	.
CCOc1ccc(N(C(C)C(=O)N/N=C(\C)c2cccc(NC(=O)c3ccccc3)c2)S(C)(=O)=O)cc1 (stereo unspecified)	54*	-16	-3	46	17	2	29*	43	7	5
CCc1ccc(N(CC(=O)NCC2CCCO2)C(=O)CCC(=O)Nc2nccs2)cc1 (stereo unspecified)	-1	-8	-15	6	0	-1	.	.	.	.
CC1Cc2ccccc2N1C(=O)c1cc2c(=O)n3ccccc3nc2n1C (stereo unspecified)	56*	-20	-19	10	17	2	27*	49*	12*	18
COc1ccc(/C=N\NC(=O)c2cc3c(ccc4ccccc43)o2)cc1O	57*	.	.	.	10	2	40*	55*	13*	12
